# Results from publication PMC4654616 (ACS chemical biology, 2015).
# Read-outs that look alike come from different tables or passages of the source.
# Key:
# MDA-MB-231 cells [1] = test: Boyden Matrigel invasion chamber assay; type: cell-based; conditions: Homo sapiens, MDA-MB-231, 16 h, read-out: IC50 for MDA-MB-231 cell invasion
# Procedure, shortened: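 MDA-MB-231 cells were serum-starved 4 h. Matrigel inserts had fibronectin (30 ng µl⁻¹) coated on the underside overnight at 4 °C and were equilibrated 2 h in serum-free medium. The upper chamber received 5 × 10⁴ cells in 0.1% FBS medium with test compound or 1% DMSO. The lower chamber held 10% FBS medium with the same compound. After 16 h at 37 °C, invaded cells were methanol-fixed, hematoxylin-stained and counted in ten 200× fields; n = 3.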
# MTT cell viability assay = type: cell-based, human; conditions: human, MDA-MB-231 cells
# Procedure, shortened: (§1)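 MDA-MB-231 cells were grown in DMEM with 10% FBS and 1% penicillin/streptomycin at 37 °C, 5% CO₂. Cells (10⁴/well) were plated overnight, then treated 3 days with test compound or DMSO control. MTT (20 µl of 5 mg/ml) was added for 2 h at 37 °C. Viable cells were quantified by absorbance at 570 nm with 630 nm reference.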
# MDA-MB-231 cells [2] = test: MTT cell viability assay; type: cell-based, human; conditions: MDA-MB-231, 100 µM
# Procedure, shortened: as §1
# [3] = tested on: FAK phosphorylation in MDA-MB-231 cells; test: Western blot for phospho-FAK; type: cell-based, human
# Procedure, shortened: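 MDA-MB-231 lysates were made in RIPA buffer with protease and phosphatase inhibitors. Thirty micrograms of protein were resolved on 10% SDS-PAGE and transferred to nitrocellulose. Blots were probed overnight at 4 °C for total FAK, phospho-FAK (Y397) or actin. Dye-conjugated anti-mouse or anti-rabbit secondaries were detected by infrared fluorescence imaging.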
# uPAR [4] = molecular target: T1, uPAR (Homo sapiens, UniProt Q03405); test: Isothermal titration calorimetry of 7 against purified uPAR; type: binding
# T1 sequence (Q03405 23-305 limits assumed): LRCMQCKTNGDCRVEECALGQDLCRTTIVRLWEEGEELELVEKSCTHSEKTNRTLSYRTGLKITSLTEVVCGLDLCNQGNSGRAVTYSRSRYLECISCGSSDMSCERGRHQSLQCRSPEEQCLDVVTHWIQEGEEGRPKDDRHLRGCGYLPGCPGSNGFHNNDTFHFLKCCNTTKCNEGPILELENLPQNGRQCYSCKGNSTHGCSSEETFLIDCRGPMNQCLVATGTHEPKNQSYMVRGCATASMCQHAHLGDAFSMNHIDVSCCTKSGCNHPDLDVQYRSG
# uPAR•uPAATF interaction [5] = molecular target: T2, uPAR•uPAATF interaction (Homo sapiens, UniProt Q03405); type: binding
# T2 sequence (Q03405 23-305 limits assumed): as above
# [6] = molecular target: VTN•uPAR•uPAATF interaction (Homo sapiens, UniProt Q03405); test: Microtiter-based ELISA for uPAR•VTN; type: binding
# VTN•uPAR•uPAATF interaction, sequence (Q03405 23-305 limits assumed): as above
# Procedure, shortened: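 Full-length VTN (5 µg·mL⁻¹, carbonate buffer pH 9.6) was coated 12 h at 4 °C, then blocked 1 h at room temperature. Wells received 120 nM uPAR•uPA_ATF complex in PBS with 0.01% Triton X-100 plus test compound for 60 min. Compound was screened at 50 µM or titrated 100 to 0.4 µM, with 1% DMSO final. Bound uPAR was detected by biotinylated anti-uPAR antibody (1 h), streptavidin-HRP (20 min) and TMB/H₂O₂ with H₂SO₄ stop; n = 2.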
# uPAR [7] = molecular target: T1, uPAR; test: Saturation transfer difference; type: binding; conditions: 438 µM 7, uPAR 50 fold less
# uPAR•uPAATF interaction [8] = molecular target: T2, uPAR•uPAATF interaction; test: Microtiter-based ELISA for uPAR•uPAATF; type: binding
# Procedure, shortened: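 Wells were coated with uPA_ATF (2 µg·mL⁻¹ in PBS, 2 h, 4 °C) and blocked 1 h at room temperature. Purified uPAR lacking the GPI anchor (75 nM, PBS with 0.025% Triton X-100) was added with test compound for 30 min. Compound was screened at 50 µM or titrated 100 to 0.4 µM, with 1% DMSO final. After washing, bound uPAR was detected by biotinylated anti-uPAR antibody (1 h), streptavidin-HRP (20 min) and TMB/H₂O₂ with H₂SO₄ stop; n = 2.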
# [9] = tested on: Rac1 activation in MDA-MB-231 cells; test: Rac1 pull-down assay; type: cell-based, human
# [10] = molecular target: uPAR•uPA binding on HEK-293-uPAR cells (Homo sapiens, UniProt Q03405); test: FACS analysis of FITC-conjugated uPA binding to HEK-293-uPAR cells; type: cell-based; conditions: read-out: inhibition of uPA-FITC binding to uPAR (FACS)
# uPAR•uPA binding on HEK-293-uPAR cells, sequence (Q03405 23-305 limits assumed): as above
# uPAR [11] = molecular target: T1, uPAR; test: Fluorescence polarization, displacement of AE147-FAM peptide from uPAR; type: binding
# Procedure, shortened: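 Test compound was serially diluted in DMSO, then in PBS with 0.01% Triton X-100 (final 100 µM to 0.046 µM). It was preincubated at least 15 min with uPAR before AE147-FAM peptide was added. Final levels were 320 nM uPAR, 100 nM peptide and 2% DMSO. Polarization was read at ex 485/em 530 nm in duplicate. Peptide-only and uPAR + peptide controls were run in quadruplicate.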
IC50 (MDA-MB-231 cells [1]),Kd (uPAR [4]),enthalpy (ΔH) (ITC) (uPAR [4]; 25 °C),entropy (ΔS) (ITC) (uPAR [4]; 25 °C),IC50 (uPAR•uPAATF interaction [5]),IC50 [6],direct binding to uPAR (STD-NMR and ITC) (uPAR [7]),"IC50 (uPAR•uPAATF interaction [8]; IC50 for inhibition of uPAR•uPAATF interaction (ELISA), 75 nM uPAR, immobilized uPAATF)",inhibition at 100 µM [10],Ki (uPAR [11]),IC50 (uPAR•uPAATF interaction [8]),Compound,"viability at 3 days, 100 µM (MTT cell viability assay)",cytotoxicity (MDA-MB-231 cells [2]),FAK phosphorylation at Y397 [3],Rac1 activation [9]
35 µM,17.2 µM,-6.4 kcal/mol,0.01 kcal/mol,12.9 µM,32.8 µM,binds directly to uPAR,18 µM,~40%,–,–,"Cc1ccc(N2C(=O)C(O)=C(C(=O)c3ccc(Cl)cc3)C2c2cccc(F)c2)cc1Br (stereo not drawn) [Compound 7, 1-(3-bromo-4-methylphenyl)-4-(4-chlorobenzoyl)-5-(3-fluorophenyl)-3-hydroxy-1H-pyrrol-2(5H)-one]",> 80%,not cytotoxic,significantly inhibited,inhibited Rac1 activation in a concentration-dependent manner
–,–,–,–,–,–,–,–,–,4.2 µM,58 µM,"CCCCCCOc1cccc(N2C(=O)C(O)=C(C(=O)c3ccccc3)C2c2ccc(CC)cc2)c1 (stereo not drawn) [Compound 1, 4-benzoyl-5-(4-ethylphenyl)-1-(3-(hexyloxy)phenyl)-3-hydroxy-1H-pyrrol-2(5H)-one]",–,–,–,–
